According to ChEMBL document CHEMBL1140721, “Development of potent purine-derived nitrile inhibitors of the trypanosomal protease TbcatB” (J Med Chem, 2008):

Assays:
Trypanosoma brucei = assay: Antitrypanosomal activity against Trypanosoma brucei; format: functional, organism-based
In short: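 Culture-adapted bloodstream T. brucei grown in HMI-9 with pen/strep, 10% heat-inactivated FBS and 10% Serum Plus at 37 °C, 5% CO2, diluted to 1 × 10^4 cells/mL. Inhibitor added from DMSO, 48 h at 37 °C, then 1 h room-temperature equilibration. Cell Titer Glo luminescence read after 8 min. Quadruplicate. IC50 by curve fitting. Values shift up to 10-fold with FBS lot.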

Procathepsin L = Procathepsin L (Homo sapiens, UniProt P07711); assay: Inhibition of human liver cathepsin L
Sequence of Procathepsin L (P07711 whole entry): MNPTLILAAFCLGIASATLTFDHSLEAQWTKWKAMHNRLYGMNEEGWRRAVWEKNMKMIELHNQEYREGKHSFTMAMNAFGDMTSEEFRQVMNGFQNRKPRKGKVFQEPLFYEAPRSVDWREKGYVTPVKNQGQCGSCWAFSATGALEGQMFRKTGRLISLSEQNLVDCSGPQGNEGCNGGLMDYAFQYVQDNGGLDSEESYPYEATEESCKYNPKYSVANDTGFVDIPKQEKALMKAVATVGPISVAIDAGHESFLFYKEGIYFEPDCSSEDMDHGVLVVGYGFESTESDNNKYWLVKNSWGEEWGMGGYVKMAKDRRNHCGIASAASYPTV
In short: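 Inhibitor preincubated 20 min at room temperature before Z-Phe-Arg-AMC (10 µM final). Initial rate from fluorescence (ex 350/em 460 nm) over 10 min. Quadruplicate. Sigmoidal IC50 fit.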

Cathepsin B = Cathepsin B (Homo sapiens, UniProt P07858); assay: Inhibition of human liver cathepsin B
In short: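 Human liver enzyme at 0.56 ng/mL final in sodium acetate pH 5.5 buffer with 4 mM DTT, 0.01% Triton X-100, 0.5 mM EDTA. 20 min room-temperature preincubation with inhibitor, then Z-Arg-Arg-AMC (10 µM final). Quadruplicate. Sigmoidal IC50 fit.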

[1] = target: T1, Cathepsin B-like cysteine protease (Trypanosoma brucei, UniProt Q6R7Z5); assay: Inhibition of Trypanosoma brucei cathepsin B-like cysteine protease
T1 sequence (Q6R7Z5 whole entry): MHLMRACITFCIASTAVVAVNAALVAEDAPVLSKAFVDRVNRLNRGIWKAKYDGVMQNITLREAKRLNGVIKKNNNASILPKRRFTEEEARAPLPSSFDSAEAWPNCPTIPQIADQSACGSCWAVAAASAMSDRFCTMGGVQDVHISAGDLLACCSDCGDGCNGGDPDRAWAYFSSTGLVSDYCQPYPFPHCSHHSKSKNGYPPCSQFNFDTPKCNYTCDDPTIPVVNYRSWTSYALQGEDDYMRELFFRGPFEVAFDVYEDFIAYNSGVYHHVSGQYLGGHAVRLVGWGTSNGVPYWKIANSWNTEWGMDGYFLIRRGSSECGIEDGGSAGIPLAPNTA
In short: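 Recombinant TbcatB zymogen expressed in Pichia pastoris, purified by HIC and anion exchange, titrated with CA074; 35 nM final. Inhibitor preincubated 20 min at room temperature, then Z-Phe-Arg-AMC (10 µM final). Initial rate from fluorescence (ex 350/em 460 nm) over 10 min. Triplicate. Sigmoidal IC50 fit.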

Row | Structure (SMILES) | IC50 (Trypanosoma brucei) [µM] | IC50 (Procathepsin L) [µM] | IC50 (Cathepsin B) [µM] | IC50 [1] [µM]
1 | CCC(C)CNc1nc(C#N)nc2c1ncn2Cc1ccccc1 (stereo not drawn) | 3.4 | 5.83 | > 30 | 5
2 | CCCn1cnc2c(NC3CCCCC3)nc(C#N)nc21 | 12 | 2.53 | 19 | 8.3
